In brackets after ≈: the same amount, converted by molar mass.
Legend:
Type in all cases: functional
Escherichia coli [1] = assay: Potency against Escherichia coli (H560)
Escherichia coli [2] = assay: Potency against Gram-negative mean
Escherichia coli [3] = assay: Minimum inhibitory concentration against Escherichia coli (H560)
Procedure, shortened: (§1)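 MICs were determined by standard microtitration against a panel of 11 bacterial strains. Aqueous stock solutions were prepared with 0.1 N sodium or potassium hydroxide.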

Escherichia coli [4] = assay: Minimum inhibitory concentration against Escherichia coli (vogel); procedure, shortened: as §1
Enterobacter cloacae = assay: Minimum inhibitory concentration against Enterobacter cloacae. (MA2446).
Klebsiella pneumoniae = assay: Minimum inhibitory concentration against Klebsiella pneumoniae (MGH-2); procedure, shortened: as §1
Mus musculus [5] = assay: In vivo activity against Pseudomonas aeruginosa (po); settings: read-out: PD50
Procedure, shortened: (§2)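 Median protective dose (PD50, mg/kg) measured in acute, lethal, systemic infections in female Charles River CD-1 mice. A single dose of compound was given at the time of bacterial challenge. Aqueous stock solutions were made with 0.1 N sodium or potassium hydroxide.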

Mus musculus [6] = assay: In vivo activity against Pseudomonas aeruginosa (sc); settings: read-out: PD50; procedure, shortened: as §2
Mus musculus [7] = assay: In vivo activity against Streptococcus pneumoniae (po); settings: read-out: PD50; procedure, shortened: as §2
Mus musculus [8] = assay: In vivo activity against Streptococcus pneumoniae (sc); settings: read-out: PD50; procedure, shortened: as §2
Mus musculus [9] = assay: In vivo activity against Streptococcus pyogenes (po); settings: read-out: PD50; procedure, shortened: as §2
Mus musculus [10] = assay: In vivo activity against Streptococcus pyogenes (sc); settings: read-out: PD50; procedure, shortened: as §2
Mus musculus [11] = assay: In vivo activity against Escherichia coli (po); settings: read-out: PD50; procedure, shortened: as §2
Pseudomonas aeruginosa = assay: Minimum inhibitory concentration against Pseudomonas aeruginosa. (UI-18); procedure, shortened: as §1
Providencia rettgeri = assay: Minimum inhibitory concentration against Providencia rettgeri. (M1771); procedure, shortened: as §1
Streptococcus pyogenes = assay: Minimum inhibitory concentration against Streptococcus pyogenes (C203).; procedure, shortened: as §1
Staphylococcus aureus [12] = assay: Minimum inhibitory concentration against Staphylococcus aureus (H-228).; procedure, shortened: as §1
Staphylococcus aureus [13] = assay: Minimum inhibitory concentration against Staphylococcus aureus (UC76).; procedure, shortened: as §1
Streptococcus pneumoniae = assay: Minimum inhibitory concentration against Streptococcus pneumoniae (SV-1).; procedure, shortened: as §1
Enterobacter [14] = assay: Minimum inhibitory concentration against gram-negative enterobacteriaceae.
Procedure, shortened: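 This value is the geometric mean of microtitration MICs for the Gram-negative Enterobacteriaceae strains in the 11-organism panel. Aqueous stocks were prepared in 0.1 N sodium or potassium hydroxide.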

Mus musculus [15] = assay: In vivo activity against Escherichia coli (sc); settings: read-out: PD50; procedure, shortened: as §2
Enterococcus faecalis = assay: Minimum inhibitory concentration against Streptococcus faecalis (MGH-2).; procedure, shortened: as §1
Enterobacter [16] = assay: Minimum inhibitory concentration as geometric mean calculated for the gram-negative enterobacteriaceae.
Procedure, shortened: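 MICs were determined by standard microtitration. The value is the geometric mean of the MICs across the Gram-negative Enterobacteriaceae strains in the test panel.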

Row | SMILES | MIC (Escherichia coli [3]) | MIC (Escherichia coli [4]) | MIC (Enterobacter cloacae) | MIC (Klebsiella pneumoniae) | ED50 (Mus musculus [5]) | ED50 (Mus musculus [6]) | ED50 (Mus musculus [7]) | ED50 (Mus musculus [8]) | ED50 (Mus musculus [9]) | ED50 (Mus musculus [10]) | ED50 (Mus musculus [11]) | MIC (Pseudomonas aeruginosa) | MIC (Providencia rettgeri) | MIC (Streptococcus pyogenes) | MIC (Staphylococcus aureus [12]) | MIC (Staphylococcus aureus [13]) | MIC (Streptococcus pneumoniae) | ED50 (Mus musculus [15]) | MIC (Enterococcus faecalis) | further results
1 | CCNCC1CCN(c2c(F)cc3c(=O)c(C(=O)O)cn(CC)c3c2F)C1 (configuration not stated) [MERAFLOXACIN] | 0.1 µg/mL (≈ 0.264 µM) | 0.1 µg/mL (≈ 0.264 µM) | 0.2 µg/mL (≈ 0.527 µM) | 0.2 µg/mL (≈ 0.527 µM) | > 200 mg/kg | 76 mg/kg | 20 mg/kg | 4 mg/kg | 9 mg/kg | 3 mg/kg | 12 mg/kg | 1.6 µg/mL (≈ 4.22 µM) | 0.4 µg/mL (≈ 1.05 µM) | 0.1 µg/mL (≈ 0.264 µM) | 0.1 µg/mL (≈ 0.264 µM) | 0.05 µg/mL (≈ 0.132 µM) | 0.1 µg/mL (≈ 0.264 µM) | 2 mg/kg | 0.1 µg/mL (≈ 0.264 µM) | Log (Escherichia coli [1]): 6.59 1/M MIC; Log (Escherichia coli [2]): 6.35 1/M MIC; MIC (Enterobacter [14]): 0.17 µg/mL (≈ 0.448 µM)
2 | CCn1cc(C(=O)O)c(=O)c2cc(F)c(N3CCNCC3)cc21 [NORFLOXACIN] | 0.1 µg/mL (≈ 0.313 µM) | 0.025 µg/mL (≈ 0.0783 µM) | 0.1 µg/mL (≈ 0.313 µM) | 0.05 µg/mL (≈ 0.157 µM) | 76 mg/kg | 11 mg/kg | > 100 mg/kg | > 100 mg/kg | > 100 mg/kg | 45 mg/kg | 4 mg/kg | 0.2 µg/mL (≈ 0.626 µM) | 0.05 µg/mL (≈ 0.157 µM) | 0.8 µg/mL (≈ 2.51 µM) | 0.8 µg/mL (≈ 2.51 µM) | 0.05 µg/mL (≈ 0.157 µM) | 1.6 µg/mL (≈ 5.01 µM) | 0.6 mg/kg | 1.6 µg/mL (≈ 5.01 µM) | MIC (Enterobacter [16]): 0.06 µg/mL (≈ 0.188 µM)
